Measurements as given in ChEMBL document CHEMBL1147382, “Cytotoxic constituents from Hyptis verticillata” (J Nat Prod, 1993).
Converted amounts (≈) assume the structure as drawn. The source made the active and inactive calls. No cut-off for these calls is given here.

Assays:
[1] = Toxicity in brine shrimp; assay type: organism-based; conditions: artemia, in vivo
[2] = test system: P388; experiment: Cytotoxicity in mouse P388 cells; assay type: functional; conditions: read-out: ED50 (the source's name)
[3] = Antimitotic activity in rat ASK cells assessed as reversal of astrocyte formation at 100 ug/mL; assay type: functional
Outline: (§1)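 Cultured rat glioma (ASK) cells were used, following Swanson et al. The antimitotic read-out was the dose giving 100% reversal of astrocyte conversion. Pure lignans were tested across a range of concentrations.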

[4] = Antimitotic activity in rat ASK cells assessed as reversal of astrocyte formation at 20 ug/mL; assay type: functional; outline: as §1
[5] = Antimitotic activity in rat ASK cells assessed as reversal of astrocyte formation at 4 ug/mL; assay type: functional; outline: as §1
[6] = Antimitotic activity in rat ASK cells assessed as reversal of astrocyte formation at 0.8 ug/mL; assay type: functional; outline: as §1
[7] = Antimitotic activity in rat ASK cells assessed as reversal of astrocyte formation at 0.16 ug/mL; assay type: functional; outline: as §1
[8] = Antimitotic activity in rat ASK cells assessed as reversal of astrocyte formation at 0.032 ug/mL; assay type: functional; outline: as §1
[9] = Antimitotic activity in rat ASK cells assessed as reversal of astrocyte formation at 0.0064 ug/mL; assay type: functional; outline: as §1
[10] = test system: A-431; experiment: Cytotoxicity against human A431 cells; assay type: functional; conditions: read-out: ED50 (the source's name)
[11] = Cytotoxicity against human BC1 cells; assay type: functional; conditions: read-out: ED50 (the source's name)
[12] = test system: Col2; experiment: Cytotoxicity against human Col2 cells; assay type: functional; conditions: read-out: ED50 (the source's name)
[13] = test system: HT; experiment: Cytotoxicity against human HT cells; assay type: functional; conditions: read-out: ED50 (the source's name)
[14] = Cytotoxicity against human KBV1 cells; assay type: functional; conditions: KB-V1, read-out: ED50 (the source's name)
[15] = test system: LNCaP; experiment: Cytotoxicity against human LNCAP cells; assay type: functional; conditions: read-out: ED50 (the source's name)
[16] = test system: Lu1; experiment: Cytotoxicity against human Lu1 cells; assay type: functional; conditions: read-out: ED50 (the source's name)
[17] = Cytotoxicity against human U373 cells; assay type: functional, U-373MG ATCC; conditions: U373 MG, read-out: ED50 (the source's name)
[18] = test system: ZR-75-1; experiment: Cytotoxicity against human ZR-75-1 cells; assay type: functional; conditions: read-out: ED50 (the source's name)
[19] = test system: KB; experiment: Cytotoxicity against human KB cells; assay type: functional; conditions: read-out: ED50 (the source's name)
[20] = test system: Candida albicans; experiment: Antimicrobial activity against Candida albicans ATCC 10231 at 0.2 to 1 ug/ml; assay type: functional, organism-based
[21] = Antimitotic activity in rat ASK cells assessed as reversal of astrocyte formation at 0.00128 ug/mL; assay type: functional
Outline: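 Cultured rat glioma (ASK) cells, run essentially by a previously published astrocyte-formation procedure. Antimitotic potential is scored as the dose needed to give 100% reversal of astrocyte conversion.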

Row | SMILES | LC50 [1] [µg/mL] | EC50 [2] [µg/mL] | Activity [3] [%] | Activity [4] [%] | Activity [5] [%] | Activity [6] [%] | Activity [7] [%] | Activity [8] [%] | Activity [9] [%] | EC50 [10] [µg/mL] | EC50 [11] [µg/mL] | EC50 [12] [µg/mL] | EC50 [13] [µg/mL] | EC50 [14] [µg/mL] | EC50 [15] [µg/mL] | EC50 [16] [µg/mL] | EC50 [17] [µg/mL] | EC50 [18] [µg/mL] | EC50 [19] [µg/mL] | further results
1 | COc1cc(-c2c3c(c(O)c4c(OC)c5c(cc24)OCO5)COC3=O)cc(OC)c1OC | > 500 | 4 (≈ 9.08 µM) | 100 | 100 | 0 | 0 | 0 | 0 | 0 | 6.2 (≈ 14.1 µM) | 7.6 (≈ 17.3 µM) | 12.8 (≈ 29.1 µM) | 15.6 (≈ 35.4 µM) | 8.7 (≈ 19.8 µM) | 11.6 (≈ 26.3 µM) | 11.7 (≈ 26.6 µM) | 16.3 (≈ 37 µM) | > 20 | 6 (≈ 13.6 µM) | 
2 | COc1cc(-c2c3c(cc4c(OC)c5c(cc24)OCO5)COC3=O)cc(OC)c1OC | 435 (≈ 1020 µM) | 1.8 (≈ 4.24 µM) | 100 | 100 | 100 | 0 | 0 | 0 | 0 | > 20 | 2.9 (≈ 6.83 µM) | 3.2 (≈ 7.54 µM) | 3.4 (≈ 8.01 µM) | 4.2 (≈ 9.9 µM) | 3.2 (≈ 7.54 µM) | 4.3 (≈ 10.1 µM) | 5.9 (≈ 13.9 µM) | > 20 | 2.2 (≈ 5.18 µM) | 
3 | COc1cc(C[C@H]2C(=O)OC[C@@H]2Cc2ccc3c(c2)OCO3)cc(OC)c1OC | 2.8 (≈ 6.99 µM) | 0.4 (≈ 0.999 µM) | 100 | 100 | 100 | 100 | 100 | 0 | 0 | > 20 | 0.05 (≈ 0.125 µM) | 0.08 (≈ 0.2 µM) | 0.07 (≈ 0.175 µM) | 0.06 (≈ 0.15 µM) | 0.16 (≈ 0.4 µM) | 0.1 (≈ 0.25 µM) | 0.3 (≈ 0.749 µM) | 0.5 (≈ 1.25 µM) | 0.08 (≈ 0.2 µM) | Activity [20]: Active
4 | COc1cc([C@@H]2c3cc4c(cc3C[C@H]3COC(=O)[C@@H]32)OCO4)cc(OC)c1O [4'-DEMETHYLDEOXYPODOPHYLLOTOXIN] | 0.2 (≈ 0.52 µM) | 0.005 (≈ 0.013 µM) | 100 | 100 | 100 | 100 | 100 | 100 | 0 | 0.08 (≈ 0.208 µM) | 0.01 (≈ 0.026 µM) | 0.03 (≈ 0.078 µM) | 0.01 (≈ 0.026 µM) | 0.02 (≈ 0.052 µM) | 0.02 (≈ 0.052 µM) | 0.03 (≈ 0.078 µM) | 0.1 (≈ 0.26 µM) | 2.1 (≈ 5.46 µM) | 0.01 (≈ 0.026 µM) | Activity [20]: Active
5 | COc1cc2c(c(OC)c1OC)-c1ccc(OC)c(=O)cc1[C@@H](NC(C)=O)CC2 [COLCHICINE] |  |  | 100 | 100 | 100 | 70 | 0 | 0 | 0 |  |  |  |  |  |  |  |  |  |  | Activity [21]: 0%
6 | COc1cc(-c2c3c(c(O)c4cc5c(cc24)OCO5)COC3=O)cc(OC)c1OC [DEHYDROPODOPHYLLOTOXIN] | 255 (≈ 621 µM) | > 5 | 100 | 100 | 0 | 0 | 0 | 0 | 0 | > 20 | 15.2 (≈ 37 µM) | 8.9 (≈ 21.7 µM) | 9.7 (≈ 23.6 µM) | 13 (≈ 31.7 µM) | 11.7 (≈ 28.5 µM) | 10.6 (≈ 25.8 µM) | > 20 | > 20 | 5 (≈ 12.2 µM) | 
7 | COc1cc(-c2c3c(cc4cc5c(cc24)OCO5)COC3=O)cc(OC)c1OC [DEOXYDEHYDROPODOPHYLLOTOXIN] | > 500 | > 5 | 100 | 0 | 0 | 0 |  |  |  | 6.2 (≈ 15.7 µM) | > 20 | 16.7 (≈ 42.3 µM) | > 20 | > 20 | 11.6 (≈ 29.4 µM) | 18.8 (≈ 47.7 µM) | > 20 | > 20 | 11.4 (≈ 28.9 µM) | 
8 | COc1cc([C@@H]2c3cc4c(cc3C[C@H]3COC(=O)[C@H]32)OCO4)cc(OC)c1OC [DEOXYPICROPODOPHYLLIN] | 142 (≈ 355 µM) | 0.1 (≈ 0.251 µM) | 100 | 100 | 100 | 100 | 0 | 0 | 0 | > 20 | 2.1 (≈ 5.27 µM) | 0.3 (≈ 0.753 µM) | 0.2 (≈ 0.502 µM) | 0.7 (≈ 1.76 µM) | 0.2 (≈ 0.502 µM) | 0.09 (≈ 0.226 µM) | 0.1 (≈ 0.251 µM) | 0.6 (≈ 1.51 µM) | 0.1 (≈ 0.251 µM) | 
9 | COc1cc([C@@H]2c3cc4c(cc3C[C@H]3COC(=O)[C@@H]32)OCO4)cc(OC)c1OC [DESOXYPODOPHYLLOTOXIN] |  | 0.002 (≈ 0.00502 µM) | 100 | 100 | 100 | 100 | 100 | 100 | 0 | 4.3 (≈ 10.8 µM) | 0.001 (≈ 0.00251 µM) | 0.01 (≈ 0.0251 µM) | 0.003 (≈ 0.00753 µM) | 0.06 (≈ 0.151 µM) | 0.01 (≈ 0.0251 µM) | 0.002 (≈ 0.00502 µM) | 0.001 (≈ 0.00251 µM) | 2 (≈ 5.02 µM) | 0.05 (≈ 0.125 µM) | 
10 | COc1cc([C@@H]2c3cc4c(cc3C[C@@H]3COC(=O)[C@H]32)OCO4)cc(OC)c1OC [ISODEOXYPODOPHYLLOTOXIN] | > 500 | > 20 | 100 | 100 | 0 | 0 | 0 | 0 | 0 | 6.2 (≈ 15.6 µM) | 17.5 (≈ 43.9 µM) | 8.9 (≈ 22.3 µM) | 10.7 (≈ 26.9 µM) | 11.5 (≈ 28.9 µM) | 12 (≈ 30.1 µM) | 15.9 (≈ 39.9 µM) | 2.9 (≈ 7.28 µM) | 13.2 (≈ 33.1 µM) | 6.7 (≈ 16.8 µM) | 
11 | COc1cc2cc(c1Cl)N(C)C(=O)C[C@H](OC(=O)[C@H](C)N(C)C(C)=O)[C@]1(C)O[C@H]1[C@H](C)[C@@H]1C[C@@](O)(NC(=O)O1)[C@H](OC)/C=C/C=C(\C)C2 [MAYTANSINE] |  |  | 100 | 100 | 100 | 100 | 100 | 100 | 100 |  |  |  |  |  |  |  |  |  |  | Activity [21]: 0%
12 | COc1cc([C@@H]2c3cc4c(cc3[C@H](O)[C@H]3COC(=O)[C@H]23)OCO4)cc(OC)c1OC [PODOFILOX] | 0.2 (≈ 0.483 µM) | 0.003 (≈ 0.00724 µM) | 100 | 100 | 100 | 100 | 100 | 100 | 0 | 0.03 (≈ 0.0724 µM) | 0.03 (≈ 0.0724 µM) | 0.005 (≈ 0.0121 µM) | 0.003 (≈ 0.00724 µM) | 0.06 (≈ 0.145 µM) | 0.04 (≈ 0.0965 µM) | 0.008 (≈ 0.0193 µM) | 0.004 (≈ 0.00965 µM) | 0.4 (≈ 0.965 µM) | 0.08 (≈ 0.193 µM) | 
13 | CC[C@]1(O)C[C@@H]2CN(CCc3c([nH]c4ccccc34)[C@@](C(=O)OC)(c3cc4c(cc3OC)N(C)[C@H]3[C@@](O)(C(=O)OC)[C@H](OC(C)=O)[C@]5(CC)C=CCN6CC[C@]43[C@@H]65)C2)C1 [VINBLASTINE] |  |  | 100 | 100 | 100 | 100 | 100 | 100 | 0 |  |  |  |  |  |  |  |  |  |  | Activity [21]: 0%
14 | CC[C@]1(O)C[C@H]2CN(CCc3c([nH]c4ccccc34)[C@@](C(=O)OC)(c3cc4c(cc3OC)N(C=O)[C@H]3[C@@](O)(C(=O)OC)[C@H](OC(C)=O)[C@]5(CC)C=CCN6CC[C@]43[C@@H]65)C2)C1 [VINCRISTINE] |  |  | 100 | 100 | 100 | 100 | 100 | 0 | 0 |  |  |  |  |  |  |  |  |  |  | Activity [21]: 0%
